Measured values reported in ChEMBL document CHEMBL5321284, “Discovery of a First-in-Class Degrader for the Lipid Kinase PIKfyve” (J Med Chem, 2023).
The source made the active and inactive calls. No cut-off for these calls is given here.

How the values were obtained:
[1] = target: T1, von Hippel-Lindau disease tumor suppressor/1-phosphatidylinositol 3-phosphate 5-kinase (Homo sapiens) (UniProt Q9Y2I7+P40337); assay: PROTAC activity at VHL/PIKfyve in human VCaP cells assessed as induction of PIKfyve degradation at 0.1 uM incubated for 24 hrs by immunoblot analysis; assay type: cell-based
T1 sequence (P40337 whole entry partner): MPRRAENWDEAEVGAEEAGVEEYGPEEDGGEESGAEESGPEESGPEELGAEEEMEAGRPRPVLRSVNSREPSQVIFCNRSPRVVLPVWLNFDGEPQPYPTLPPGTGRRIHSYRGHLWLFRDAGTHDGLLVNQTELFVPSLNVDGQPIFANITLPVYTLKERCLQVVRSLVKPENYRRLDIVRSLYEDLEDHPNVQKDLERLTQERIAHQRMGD
T1 sequence (Q9Y2I7 2-2098 limits assumed): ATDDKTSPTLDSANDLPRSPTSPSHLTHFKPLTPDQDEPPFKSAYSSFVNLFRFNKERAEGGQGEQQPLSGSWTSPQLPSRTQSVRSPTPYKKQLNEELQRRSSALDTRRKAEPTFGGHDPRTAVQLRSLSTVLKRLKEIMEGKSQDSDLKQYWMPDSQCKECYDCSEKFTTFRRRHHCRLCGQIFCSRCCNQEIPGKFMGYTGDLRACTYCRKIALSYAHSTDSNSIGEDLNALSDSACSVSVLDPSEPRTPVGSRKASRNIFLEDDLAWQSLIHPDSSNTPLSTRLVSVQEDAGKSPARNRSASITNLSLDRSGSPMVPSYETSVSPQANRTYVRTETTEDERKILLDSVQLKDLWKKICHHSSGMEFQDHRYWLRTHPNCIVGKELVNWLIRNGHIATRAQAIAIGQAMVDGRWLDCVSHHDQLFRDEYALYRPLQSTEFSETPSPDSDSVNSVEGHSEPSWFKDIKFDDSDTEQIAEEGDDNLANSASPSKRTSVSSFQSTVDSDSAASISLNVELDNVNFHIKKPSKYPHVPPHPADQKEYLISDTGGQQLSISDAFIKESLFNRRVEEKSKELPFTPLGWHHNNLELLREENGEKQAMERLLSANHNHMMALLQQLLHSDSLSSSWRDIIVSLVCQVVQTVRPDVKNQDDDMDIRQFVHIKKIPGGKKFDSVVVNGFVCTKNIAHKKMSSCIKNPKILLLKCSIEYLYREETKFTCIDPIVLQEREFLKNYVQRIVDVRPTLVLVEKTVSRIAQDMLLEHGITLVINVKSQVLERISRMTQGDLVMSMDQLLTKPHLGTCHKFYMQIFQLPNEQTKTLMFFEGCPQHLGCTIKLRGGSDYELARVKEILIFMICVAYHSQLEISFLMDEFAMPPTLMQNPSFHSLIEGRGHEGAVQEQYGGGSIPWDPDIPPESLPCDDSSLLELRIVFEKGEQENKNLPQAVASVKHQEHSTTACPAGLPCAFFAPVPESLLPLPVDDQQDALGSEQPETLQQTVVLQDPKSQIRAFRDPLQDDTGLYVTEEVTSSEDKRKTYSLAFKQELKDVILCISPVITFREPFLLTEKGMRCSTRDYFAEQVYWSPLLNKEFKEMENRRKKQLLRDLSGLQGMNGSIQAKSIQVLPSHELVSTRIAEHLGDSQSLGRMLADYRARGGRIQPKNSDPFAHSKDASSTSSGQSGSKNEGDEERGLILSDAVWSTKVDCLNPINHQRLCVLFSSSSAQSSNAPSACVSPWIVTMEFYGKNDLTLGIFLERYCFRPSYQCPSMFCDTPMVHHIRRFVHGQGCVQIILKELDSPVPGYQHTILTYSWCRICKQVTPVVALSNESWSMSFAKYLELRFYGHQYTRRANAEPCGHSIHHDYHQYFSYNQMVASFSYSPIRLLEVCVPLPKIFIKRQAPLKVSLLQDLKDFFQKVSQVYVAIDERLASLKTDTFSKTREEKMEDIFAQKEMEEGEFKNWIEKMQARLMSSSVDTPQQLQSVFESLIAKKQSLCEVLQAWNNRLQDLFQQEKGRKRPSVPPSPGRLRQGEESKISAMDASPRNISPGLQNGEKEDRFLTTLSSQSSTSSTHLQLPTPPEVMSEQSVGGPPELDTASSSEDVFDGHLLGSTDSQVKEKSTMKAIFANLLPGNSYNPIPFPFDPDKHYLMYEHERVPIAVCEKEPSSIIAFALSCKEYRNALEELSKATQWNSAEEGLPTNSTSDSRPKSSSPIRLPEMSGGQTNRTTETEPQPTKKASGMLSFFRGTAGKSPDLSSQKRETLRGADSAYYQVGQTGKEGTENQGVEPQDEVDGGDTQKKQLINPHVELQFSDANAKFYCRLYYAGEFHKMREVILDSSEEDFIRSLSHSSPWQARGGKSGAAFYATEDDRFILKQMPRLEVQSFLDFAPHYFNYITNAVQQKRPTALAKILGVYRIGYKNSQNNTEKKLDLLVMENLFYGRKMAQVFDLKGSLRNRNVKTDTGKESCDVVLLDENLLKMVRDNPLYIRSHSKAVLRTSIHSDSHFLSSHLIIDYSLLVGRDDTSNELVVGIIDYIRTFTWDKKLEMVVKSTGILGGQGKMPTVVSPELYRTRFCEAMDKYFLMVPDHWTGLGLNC
Outline: (§1)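 VCaP cells treated 24 h at 0.1 or 1.0 µM; percent PIKfyve degradation determined by immunoblotting.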

[2] = target: T1, von Hippel-Lindau disease tumor suppressor/1-phosphatidylinositol 3-phosphate 5-kinase (Homo sapiens); assay: PROTAC activity at VHL/PIKfyve in human VCaP cells assessed as induction of PIKfyve degradation at 1 uM incubated for 24 hrs by immunoblot analysis; assay type: cell-based; outline: as §1
DU-145 [3] = assay: Induction of massive cytoplasmic vacuolization in human RFP-labeled DU-145 cells at 300 nM incubated for 4 hrs; assay type: functional, cell-based
[4] = target: T1, von Hippel-Lindau disease tumor suppressor/1-phosphatidylinositol 3-phosphate 5-kinase (Homo sapiens); assay: PROTAC activity at VHL/PIKfyve in human VCaP cells assessed as induction of PIKfyve degradation at 100 to 300 nM incubated for 4 hrs followed by culturing in compound-free medium for 72 hrs by immunoblot analysis; assay type: cell-based; conditions: dose 100-300 nM
VCaP [5] = assay: Inhibition of autophagy in human VCaP cells assessed as increase in LC3A/B expression at 100 to 300 nM incubated for 4 hrs followed by culturing in compound-free medium for 72 hrs by immunoblot analysis; assay type: functional, cell-based; conditions: dose 100-300 nM
Outline: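 VCaP cells treated 4 h, compounds removed, cultured 72 h in compound-free medium; whole cell lysates immunoblotted for PIKfyve, LC3A/B and GAPDH (RIPA lysis, 4–12% Bis-Tris gels, PVDF, ECL).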

VCaP [6] = assay: Antiproliferative activity against human VCaP cells assessed as inhibition of cell proliferation incubated for 4 hrs followed by culturing in compound-free medium for 2 weeks by crystal violet staining based analysis; assay type: functional
Outline: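 VCaP cells treated 4 h, compound removed, then cultured 2 weeks in drug-free medium; long-term viability by crystal violet staining.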

DU-145 [7] = assay: Induction of massive cytoplasmic vacuolization in human RFP-labeled DU-145 cells incubated for 24 hrs; assay type: functional, cell-based; conditions: dose 100-3000 nM
Outline: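 RFP-labeled DU145 cells treated 24 h (300 nM shown); vacuole area per cell quantified from images.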

VCaP [8] = assay: Antiproliferative activity against human VCaP cells assessed as inhibition of cell proliferation incubated for 24 hrs followed by culturing in compound-free medium for 2 weeks by crystal violet staining based analysis; assay type: functional
Outline: (§2)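 VCaP cells exposed either 24 h then washed and chased 2 weeks in compound-free medium, or continuously for 2 weeks; long-term viability visualized by crystal violet staining; IC50 calculated for each condition.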

VCaP [9] = assay: Antiproliferative activity against human VCaP cells assessed as inhibition of cell proliferation incubated for 2 weeks by crystal violet staining based analysis; assay type: functional; conditions: 336 h; outline: as §2

Compound | Activity [1] | Activity [2] | other results
Cc1cccc(/C=N/Nc2cc(N3CCOCC3)nc(OCCNC(=O)CCCCCCCCC(=O)N[C@H](C(=O)N3C[C@H](O)C[C@H]3C(=O)NCc3ccc(-c4scnc4C)cc3)C(C)(C)C)n2)c1 | 32% | 31% | –
Cc1cccc(/C=N/Nc2cc(N3CCOCC3)nc(OCCc3ccc(NC(=O)CCCC(=O)N[C@H](C(=O)N4C[C@H](O)C[C@H]4C(=O)NCc4ccc(-c5scnc5C)cc4)C(C)(C)C)cc3)n2)c1 | 0% | 0% | –
Cc1cccc(/C=N/Nc2cc(N3CCOCC3)nc(OCCc3ccc(NC(=O)CCCCCCCCCCC(=O)N[C@H](C(=O)N4C[C@H](O)C[C@H]4C(=O)NCc4ccc(-c5scnc5C)cc4)C(C)(C)C)cc3)n2)c1 | 48% | 3% | –
Cc1cccc(/C=N/Nc2cc(N3CCOCC3)nc(OCCNC(=O)CC(=O)N[C@H](C(=O)N3C[C@H](O)C[C@H]3C(=O)NCc3ccc(-c4scnc4C)cc3)C(C)(C)C)n2)c1 | 0% | 0% | –
Cc1cccc(/C=N/Nc2cc(N3CCOCC3)nc(OCCNC(=O)CCCCCC(=O)N[C@H](C(=O)N3C[C@H](O)C[C@H]3C(=O)NCc3ccc(-c4scnc4C)cc3)C(C)(C)C)n2)c1 | 3% | 0% | –
Cc1cccc(/C=N/Nc2cc(N3CCOCC3)nc(OCCNC(=O)CCCCC(=O)N[C@H](C(=O)N3C[C@H](O)C[C@H]3C(=O)NCc3ccc(-c4scnc4C)cc3)C(C)(C)C)n2)c1 | 0% | 10% | –
Cc1cccc(/C=N/Nc2cc(N3CCOCC3)nc(OCCc3ccc(NC(=O)CC(=O)N[C@H](C(=O)N4C[C@H](O)C[C@H]4C(=O)NCc4ccc(-c5scnc5C)cc4)C(C)(C)C)cc3)n2)c1 | 0% | 0% | –
Cc1cccc(/C=N/Nc2cc(N3CCOCC3)nc(OCCNC(=O)CCCC(=O)N[C@H](C(=O)N3C[C@H](O)C[C@H]3C(=O)NCc3ccc(-c4scnc4C)cc3)C(C)(C)C)n2)c1 | 0% | 0% | –
Cc1cccc(/C=N/Nc2cc(N3CCOCC3)nc(OCCNC(=O)CCCCCCCCCC(=O)N[C@H](C(=O)N3C[C@H](O)C[C@H]3C(=O)NCc3ccc(-c4scnc4C)cc3)C(C)(C)C)n2)c1 | 72% | 32% | –
Cc1cccc(/C=N/Nc2cc(N3CCOCC3)nc(OCCc3ccc(NC(=O)CCCCCC(=O)N[C@H](C(=O)N4C[C@H](O)C[C@H]4C(=O)NCc4ccc(-c5scnc5C)cc4)C(C)(C)C)cc3)n2)c1 | 90% | 75% | –
Cc1cccc(/C=N/Nc2cc(N3CCOCC3)nc(OCCc3ccc(NC(=O)CCCCCCCCCC(=O)N[C@H](C(=O)N4C[C@H](O)C[C@H]4C(=O)NCc4ccc(-c5scnc5C)cc4)C(C)(C)C)cc3)n2)c1 | 64% | 41% | –
Cc1cccc(/C=N/Nc2cc(N3CCOCC3)nc(OCCNC(=O)CCC(=O)N[C@H](C(=O)N3C[C@H](O)C[C@H]3C(=O)NCc3ccc(-c4scnc4C)cc3)C(C)(C)C)n2)c1 | 0% | 0% | –
Cc1cccc(/C=N/Nc2cc(N3CCOCC3)nc(OCCc3ccc(NC(=O)CCCCC(=O)N[C@H](C(=O)N4C[C@@H](O)C[C@H]4C(=O)NCc4ccc(-c5scnc5C)cc4)C(C)(C)C)cc3)n2)c1 | 0% | 0% | Activity (DU-145 [3]): Active; Activity [4]: inactive; inhibition (VCaP [5]): inactive; IC50 (VCaP [6]): > 3000 nM
Cc1cccc(/C=N/Nc2cc(N3CCOCC3)nc(OCCNC(=O)CCCCCCCC(=O)N[C@H](C(=O)N3C[C@H](O)C[C@H]3C(=O)NCc3ccc(-c4scnc4C)cc3)C(C)(C)C)n2)c1 | 30% | 17% | –
Cc1cccc(/C=N/Nc2cc(N3CCOCC3)nc(OCCc3ccc(NC(=O)CCC(=O)N[C@H](C(=O)N4C[C@H](O)C[C@H]4C(=O)NCc4ccc(-c5scnc5C)cc4)C(C)(C)C)cc3)n2)c1 | 0% | 8% | –
Cc1cccc(/C=N/Nc2cc(N3CCOCC3)nc(OCCc3ccc(NC(=O)CCCCCCC(=O)N[C@H](C(=O)N4C[C@H](O)C[C@H]4C(=O)NCc4ccc(-c5scnc5C)cc4)C(C)(C)C)cc3)n2)c1 | 26% | 19% | –
Cc1cccc(/C=N/Nc2cc(N3CCOCC3)nc(OCCc3ccc(NC(=O)CCCCCCCCC(=O)N[C@H](C(=O)N4C[C@H](O)C[C@H]4C(=O)NCc4ccc(-c5scnc5C)cc4)C(C)(C)C)cc3)n2)c1 | 81% | 45% | –
Cc1cccc(/C=N/Nc2cc(N3CCOCC3)nc(OCCc3ccccn3)n2)c1 [APILIMOD] | – | – | Activity (DU-145 [3]): Active; Activity (DU-145 [7]): Dose-Dependent Effect; IC50 (VCaP [8]): 1190 nM; inhibition (VCaP [5]): inactive; IC50 (VCaP [9]): 254 nM
Cc1cccc(/C=N/Nc2cc(N3CCOCC3)nc(OCCNC(=O)CCCCCCC(=O)N[C@H](C(=O)N3C[C@H](O)C[C@H]3C(=O)NCc3ccc(-c4scnc4C)cc3)C(C)(C)C)n2)c1 | 0% | 51% | –
Cc1cccc(/C=N/Nc2cc(N3CCOCC3)nc(OCCc3ccc(NC(=O)CCCCCCCC(=O)N[C@H](C(=O)N4C[C@H](O)C[C@H]4C(=O)NCc4ccc(-c5scnc5C)cc4)C(C)(C)C)cc3)n2)c1 | 84% | 92% | –
Cc1cccc(/C=N/Nc2cc(N3CCOCC3)nc(OCCNC(=O)CCCCCCCCCCC(=O)N[C@H](C(=O)N3C[C@H](O)C[C@H]3C(=O)NCc3ccc(-c4scnc4C)cc3)C(C)(C)C)n2)c1 | 67% | 21% | –
Cc1cccc(/C=N/Nc2cc(N3CCOCC3)nc(OCCc3ccc(NC(=O)CCCCC(=O)N[C@H](C(=O)N4C[C@H](O)C[C@H]4C(=O)N[C@@H](C)c4ccc(-c5scnc5C)cc4)C(C)(C)C)cc3)n2)c1 | 47% | 44% | –
